Data as given in ChEMBL document CHEMBL4680226, “Design, synthesis, and evaluation of N-phenyl-4-(2-phenylsulfonamido)-benzamides as microtubule-targeting agents in drug-resistant cancer cells, displaying HDAC inhibitory response” (Eur J Med Chem, 2020).
The source made the active and inactive calls. No cut-off for these calls is given here.

Key:
KB7D [1] = experiment: Induction of apoptosis in human KB7D cells assessed as increase in activated gammaH2AX expression by Western blot analysis; type: functional, cell-based
Outline: (§1)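 Resistant KB cells attached overnight, then drug-treated at the stated concentrations and times (24 h or 48 h). Lysates were immunoblotted for cleaved PARP, caspase-3, -8 and -9, and γH2AX, with anti-mouse or anti-rabbit IgG secondaries.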

KB7D [2] = experiment: Induction of apoptosis in human KB7D cells assessed as increase in cleaved caspase-8 expression by Western blot analysis; type: functional, cell-based
Outline: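 KB-7D cells in RPMI 1640 with 5% FBS and 1% penicillin-streptomycin at 37 °C, 5% CO2, attached overnight. Treated with indicated concentrations for 24 or 48 h, lysed, and immunoblotted for cleaved caspases.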

Tubulin (Homo sapiens) [3] = molecular target: T1, Tubulin (Homo sapiens) (UniProt P68371+Q9H4B7+P0DPH7+P68366+Q13509+Q71U36+P04350+Q3ZCM7+P07437+P68363+Q9BQE3+Q6PEY2+Q13885+Q9BVA1+Q9BUF5); experiment: Induction of microtubule disruption in human KB-VIN cells at 0.05 uM measured after 24 hrs by DAPI staining based deconvolution fluorescence microscopic analysis; type: cell-based
Outline: (§2)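 Cells on glass coverslips treated 24 h, fixed in 4% paraformaldehyde for 15 min, and permeabilized with 0.5% Triton X-100. Blocked in PBS/2% BSA, stained with anti-beta-tubulin (1:250) and Alexa 488 anti-mouse (1:250), and mounted with DAPI. Imaged by wide-field deconvolution microscopy.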

Histone deacetylase 8 = molecular target: T2, Histone deacetylase 8 (Homo sapiens, UniProt Q9BY41); experiment: Inhibition of human recombinant HDAC8 using RHKAcKAc-AMC as substrate measured after 60 mins by fluorescence assay
T2 sequence (Q9BY41 whole entry): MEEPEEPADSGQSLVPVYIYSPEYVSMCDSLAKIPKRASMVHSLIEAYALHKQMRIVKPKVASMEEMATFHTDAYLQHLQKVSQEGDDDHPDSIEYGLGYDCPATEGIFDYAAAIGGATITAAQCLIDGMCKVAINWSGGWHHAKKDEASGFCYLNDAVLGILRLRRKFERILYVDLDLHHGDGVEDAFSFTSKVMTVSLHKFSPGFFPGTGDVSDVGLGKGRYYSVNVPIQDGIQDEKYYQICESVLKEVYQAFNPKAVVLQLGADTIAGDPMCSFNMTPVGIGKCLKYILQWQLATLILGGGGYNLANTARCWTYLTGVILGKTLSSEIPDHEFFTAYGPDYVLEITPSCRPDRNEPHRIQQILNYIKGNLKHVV

Tubulin (Homo sapiens) [4] = molecular target: T1, Tubulin (Homo sapiens); experiment: Induction of microtubule disruption in human KB7D cells at 0.05 uM measured after 24 hrs by DAPI staining based deconvolution fluorescence microscopic analysis; type: cell-based; outline: as §2
KB-VIN [5] = experiment: Induction of apoptosis in human KB-VIN cells assessed as increase in cleaved caspase-8 expression at 0.05 uM measured after 48 hrs by Western blot analysis; type: functional, cell-based; outline: as §1
Tubulin (Homo sapiens) [6] = molecular target: T1, Tubulin (Homo sapiens); experiment: Induction of microtubule disruption in human KB-VIN cells assessed as polymerized fraction at 0.1 uM measured after 16 hrs by SDS-PAGE analysis (reference value: 23.1 to 25.5%); type: cell-based
Outline: (§3)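 KB-Vin or KB-7D cells treated 16 h, then lysed 5 min at 37 °C in the dark in hypotonic buffer (1% NP-40, 1 mmol/L MgCl2, 2 mmol/L EGTA, 50 mmol/L Tris-HCl pH 6.8, protease inhibitors). Spun 13000 rpm, 10 min, room temperature. Soluble supernatant and resuspended polymerized pellet run on SDS-PAGE.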

KB-VIN [7] = experiment: Induction of apoptosis in human KB-VIN cells assessed as increase in cleaved PARP expression by Western blot analysis; type: functional, cell-based; outline: as §1
KB7D [8] = experiment: Induction of apoptosis in human KB7D cells assessed as increase in cleaved PARP expression at 0.01 to 0.1 uM measured after 48 hrs by Western blot analysis; type: functional, cell-based; conditions: dose 0.01-0.1 µM; outline: as §1
KB-VIN [9] = experiment: Cell cycle arrest in human KB-VIN cells assessed as increase in accumulation at sub-G1 phase at 0.5 uM measured after 24 hrs by propidium iodide staining based flow cytometry; type: functional
Outline: (§4)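 Cells seeded at 2.5×10^5 per well and exposed to DMSO or compound for the stated times. They were washed in PBS and fixed overnight in ice-cold 70% ethanol at −20 °C. Staining used propidium iodide 80 µg/mL with 0.1% Triton X-100 and RNase A 100 µg/mL in PBS. DNA content was read by FACScan flow cytometry.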

KB7D [10] = experiment: Induction of apoptosis in human KB7D cells assessed as increase in cleaved caspase-3 expression by Western blot analysis; type: functional, cell-based; outline: as §1
KB7D [11] = experiment: Cell cycle arrest in human KB7D cells assessed as increase in accumulation at sub-G1 phase at 0.01 to 0.1 uM measured after 48 hrs by propidium iodide staining based flow cytometry; type: functional; conditions: dose 0.01-0.1 µM; outline: as §4
[12] = molecular target: Histone deacetylase 3/Nuclear receptor corepressor 2 (HDAC3/NCoR2) (Homo sapiens, UniProt O15379); experiment: Inhibition of human recombinant HDAC3/NCOR2 using RHKKAc-AMC as substrate measured after 60 mins by fluorescence assay; type: protein-complex assay
Sequence of Histone deacetylase 3/Nuclear receptor corepressor 2 (HDAC3/NCoR2) (O15379 whole entry): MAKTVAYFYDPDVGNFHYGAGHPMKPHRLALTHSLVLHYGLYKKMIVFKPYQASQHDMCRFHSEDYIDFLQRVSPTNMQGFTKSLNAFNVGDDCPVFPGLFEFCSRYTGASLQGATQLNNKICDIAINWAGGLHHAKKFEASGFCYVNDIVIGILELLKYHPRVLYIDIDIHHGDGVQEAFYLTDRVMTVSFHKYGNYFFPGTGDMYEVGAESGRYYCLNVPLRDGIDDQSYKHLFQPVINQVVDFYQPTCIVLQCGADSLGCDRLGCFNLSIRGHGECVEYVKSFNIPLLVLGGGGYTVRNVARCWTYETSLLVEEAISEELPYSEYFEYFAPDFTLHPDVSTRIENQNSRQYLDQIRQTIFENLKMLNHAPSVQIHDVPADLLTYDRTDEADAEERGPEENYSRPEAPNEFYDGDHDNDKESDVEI
Sequence of Histone deacetylase 3/Nuclear receptor corepressor 2 (HDAC3/NCoR2) (Q9Y618 whole entry, further chain): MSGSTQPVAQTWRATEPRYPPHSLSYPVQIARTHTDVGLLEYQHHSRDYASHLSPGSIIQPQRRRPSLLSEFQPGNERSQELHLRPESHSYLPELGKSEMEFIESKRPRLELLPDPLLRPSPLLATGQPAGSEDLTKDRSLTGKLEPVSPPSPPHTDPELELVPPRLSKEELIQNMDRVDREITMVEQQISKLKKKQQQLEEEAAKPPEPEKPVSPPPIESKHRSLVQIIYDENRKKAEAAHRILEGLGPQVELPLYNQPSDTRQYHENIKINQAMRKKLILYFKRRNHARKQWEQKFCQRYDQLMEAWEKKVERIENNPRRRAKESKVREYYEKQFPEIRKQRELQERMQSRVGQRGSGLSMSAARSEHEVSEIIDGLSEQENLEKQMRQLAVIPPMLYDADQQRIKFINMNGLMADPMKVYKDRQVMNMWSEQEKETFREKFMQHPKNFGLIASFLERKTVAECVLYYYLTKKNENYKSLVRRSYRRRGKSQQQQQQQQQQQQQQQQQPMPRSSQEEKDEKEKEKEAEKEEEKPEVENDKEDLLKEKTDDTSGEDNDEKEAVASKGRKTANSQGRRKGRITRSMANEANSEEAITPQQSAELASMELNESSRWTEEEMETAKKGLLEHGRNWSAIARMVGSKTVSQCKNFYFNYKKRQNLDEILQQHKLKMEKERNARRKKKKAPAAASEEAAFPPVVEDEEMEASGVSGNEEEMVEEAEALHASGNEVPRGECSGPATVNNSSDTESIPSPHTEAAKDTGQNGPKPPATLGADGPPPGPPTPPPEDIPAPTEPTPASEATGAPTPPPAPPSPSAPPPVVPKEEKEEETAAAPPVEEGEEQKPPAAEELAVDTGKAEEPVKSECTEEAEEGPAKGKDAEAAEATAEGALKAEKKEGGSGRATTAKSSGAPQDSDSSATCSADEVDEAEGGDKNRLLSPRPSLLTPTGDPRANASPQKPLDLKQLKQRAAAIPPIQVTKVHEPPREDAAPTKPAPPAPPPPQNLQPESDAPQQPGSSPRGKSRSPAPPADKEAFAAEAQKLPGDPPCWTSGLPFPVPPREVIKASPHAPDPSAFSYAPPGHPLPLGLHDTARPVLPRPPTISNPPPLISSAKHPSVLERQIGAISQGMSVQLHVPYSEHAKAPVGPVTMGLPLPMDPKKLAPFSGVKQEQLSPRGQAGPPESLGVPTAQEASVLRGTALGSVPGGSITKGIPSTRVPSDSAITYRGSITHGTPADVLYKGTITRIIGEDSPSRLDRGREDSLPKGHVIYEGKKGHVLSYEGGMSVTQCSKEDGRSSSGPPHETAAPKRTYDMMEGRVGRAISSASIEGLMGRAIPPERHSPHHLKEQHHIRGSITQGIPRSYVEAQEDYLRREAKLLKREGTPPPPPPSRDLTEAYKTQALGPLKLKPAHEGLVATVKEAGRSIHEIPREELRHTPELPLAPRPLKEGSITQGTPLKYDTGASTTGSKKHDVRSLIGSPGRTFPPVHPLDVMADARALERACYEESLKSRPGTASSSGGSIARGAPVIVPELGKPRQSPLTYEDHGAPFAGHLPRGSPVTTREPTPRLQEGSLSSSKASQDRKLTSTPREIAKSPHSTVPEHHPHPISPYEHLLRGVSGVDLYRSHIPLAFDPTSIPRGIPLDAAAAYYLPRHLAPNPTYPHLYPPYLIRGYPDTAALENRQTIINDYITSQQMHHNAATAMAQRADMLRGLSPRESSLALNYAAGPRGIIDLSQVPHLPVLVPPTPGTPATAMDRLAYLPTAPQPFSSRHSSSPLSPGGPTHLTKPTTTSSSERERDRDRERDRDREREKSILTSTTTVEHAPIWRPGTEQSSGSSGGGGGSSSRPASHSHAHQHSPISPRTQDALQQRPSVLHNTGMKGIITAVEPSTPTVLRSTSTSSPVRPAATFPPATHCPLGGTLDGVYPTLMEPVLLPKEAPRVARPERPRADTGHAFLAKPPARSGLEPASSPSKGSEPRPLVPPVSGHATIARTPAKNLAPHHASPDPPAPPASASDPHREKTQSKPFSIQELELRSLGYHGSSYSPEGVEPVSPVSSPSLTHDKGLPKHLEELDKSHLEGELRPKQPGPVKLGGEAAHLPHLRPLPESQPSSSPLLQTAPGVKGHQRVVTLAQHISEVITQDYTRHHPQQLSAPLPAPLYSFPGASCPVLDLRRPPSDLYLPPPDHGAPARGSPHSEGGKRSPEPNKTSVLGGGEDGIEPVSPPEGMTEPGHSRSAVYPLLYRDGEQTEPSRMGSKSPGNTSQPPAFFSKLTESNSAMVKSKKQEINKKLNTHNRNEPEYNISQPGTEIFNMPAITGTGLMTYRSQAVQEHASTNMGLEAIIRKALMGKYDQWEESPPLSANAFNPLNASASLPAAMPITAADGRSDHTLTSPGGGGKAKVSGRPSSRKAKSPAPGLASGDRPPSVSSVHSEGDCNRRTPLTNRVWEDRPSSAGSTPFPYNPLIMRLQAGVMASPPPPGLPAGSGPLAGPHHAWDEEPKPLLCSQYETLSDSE

KB-VIN [13] = experiment: Induction of apoptosis in human KB-VIN cells assessed as increase in activated gammaH2AX expression at 0.05 uM measured after 48 hrs by Western blot analysis; type: functional, cell-based; outline: as §1
KB-VIN [14] = experiment: Induction of apoptosis in human KB-VIN cells assessed as increase in cleaved caspase-9 expression at 0.05 uM measured after 48 hrs by Western blot analysis; type: functional, cell-based; outline: as §1
KB-VIN [15] = experiment: Induction of apoptosis in human KB-VIN cells assessed as increase in cleaved caspase-8 expression by Western blot analysis; type: functional, cell-based; outline: as §1
KB7D [16] = experiment: Induction of apoptosis in human KB7D cells assessed as increase in cleaved PARP expression by Western blot analysis; type: functional, cell-based; outline: as §1
Tubulin (Homo sapiens) [17] = molecular target: T1, Tubulin (Homo sapiens); experiment: Induction of microtubule disruption in human KB-VIN cells assessed as polymerized fraction at 0.01 uM measured after 16 hrs by SDS-PAGE analysis (reference value: 23.1 to 25.5%); type: cell-based; outline: as §3
Tubulin (Homo sapiens) [18] = molecular target: T1, Tubulin (Homo sapiens); experiment: Induction of microtubule disruption in human KB7D cells assessed as polymerized fraction at 0.1 uM measured after 16 hrs by SDS-PAGE analysis (reference value: 26.4 to 29%); type: cell-based; outline: as §3

- Activity (Tubulin (Homo sapiens) [3]): Active
- IC50 (Histone deacetylase 8): > 10000 nM
- Activity (Tubulin (Homo sapiens) [4]): Active
- Activity (Tubulin (Homo sapiens) [6]): 20.4%
- IC50 [12]: 2270 nM
- Activity (Tubulin (Homo sapiens) [17]): 25.9%
- Activity (Tubulin (Homo sapiens) [18]): 13.3%
SMILES: COc1ccc(S(=O)(=O)Nc2ccccc2NCc2ccc(C(=O)Nc3ccccc3N)cc2)cc1
- Activity (KB7D [1]): Dose-dependent effect
- Activity (KB7D [2]): Dose-dependent effect
- Activity (KB-VIN [5]): Active
- Activity (KB-VIN [7]): Dose-dependent effect
- Activity (KB7D [8]): Active
- Activity (KB-VIN [9]): Active
- Activity (KB7D [10]): Dose-dependent effect
- Activity (KB7D [11]): Active
- Activity (KB-VIN [13]): Active
- Activity (KB-VIN [14]): Active
- Activity (KB-VIN [15]): Dose-dependent effect
- Activity (KB7D [16]): Dose-dependent effect
